This passage reports inhibition results from ChEMBL document CHEMBL1156838, “Utilization of the 1,2,3,5-thiatriazolidin-3-one 1,1-dioxide scaffold in the design of potential inhibitors of human neutrophil proteinase 3” (Bioorg Med Chem, 2010).

Activity calls are given as the source filed them. The rule behind the calls is not given here.

The target of experiment [1] is T1, Neutrophil elastase (Homo sapiens) (UniProt P08246).
T1 sequence (whole entry): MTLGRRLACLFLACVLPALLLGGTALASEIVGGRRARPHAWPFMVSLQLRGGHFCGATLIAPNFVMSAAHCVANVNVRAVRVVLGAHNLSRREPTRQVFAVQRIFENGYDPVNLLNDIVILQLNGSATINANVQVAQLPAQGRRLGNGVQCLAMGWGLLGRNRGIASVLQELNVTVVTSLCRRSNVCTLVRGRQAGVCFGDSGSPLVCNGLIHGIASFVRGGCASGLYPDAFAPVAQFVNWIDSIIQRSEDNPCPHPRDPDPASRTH
Nature of the experiment: Inhibition of human neutrophil elastase. The method in brief: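 Human elastase (final 70 nM; added from a stock in 0.05 mM sodium acetate/0.5 M NaCl pH 5.50) in 0.1 M HEPES/0.5 M NaCl pH 7.25 at 25 °C. Substrate was methoxysuccinyl-Ala-Ala-Pro-Val p-nitroaniline, with single inhibitor level from DMSO. […] read for 2 min against a DMSO-only hydrolysis control. % inhibition = (1 − v/vo)×100, mean of duplicate or triplicate runs.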

Experiment [2] concerns the target T2, Myeloblastin (Homo sapiens) (UniProt P24158).
T2 sequence (whole entry): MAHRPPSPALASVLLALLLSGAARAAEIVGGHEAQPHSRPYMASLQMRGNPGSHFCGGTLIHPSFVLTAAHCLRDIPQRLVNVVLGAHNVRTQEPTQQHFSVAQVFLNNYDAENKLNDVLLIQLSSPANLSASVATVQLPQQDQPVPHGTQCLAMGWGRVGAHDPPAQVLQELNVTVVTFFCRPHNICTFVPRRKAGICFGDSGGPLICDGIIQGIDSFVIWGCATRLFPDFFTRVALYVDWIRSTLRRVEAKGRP
The experiment in a line: Inhibition of human neutrophil proteinase 3. The method in brief:
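Human proteinase 3 (final 34.5 nM; added from a stock in 0.1 M phosphate pH 6.50) in 0.1 M HEPES/0.5 M NaCl pH 7.25 at 25 °C. Thiobenzyl ester substrate Boc-Ala-Ala-NVa-SBzl, with 5,5′-dithio-bis(2-nitrobenzoic acid) from DMSO and single inhibitor level from DMSO. Absorbance followed at […] for 2 min against an uninhibited hydrolysis control. % inhibition = (1 − v/vo)×100, duplicate or triplicate mean.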

Consider `CCN1CN(Cc2cn(CC(=O)c3ccccc3F)nn2)S(=O)(=O)N1CC`, for which the inhibition result in experiment [1] and in experiment [2] was “inactive” throughout.

For `CCN1CN(Cc2cccc(NC(=O)CCOC)c2)S(=O)(=O)N1CC`, the inhibition result in experiment [1] and in experiment [2] was “inactive” throughout.

For `CCN1CN(Cc2cccc(NC(=O)c3ccccc3)c2)S(=O)(=O)N1CC`, the inhibition result in experiment [1] and in experiment [2] was “inactive” each time.

In the case of `CCN1CN(Cc2cn(CC(=O)c3cccs3)nn2)S(=O)(=O)N1CC`, the inhibition entry in experiment [1] and in experiment [2] was “inactive” in each case.

Turning to `CCN1C(=O)N(C(Cc2ccccc2)C(=O)Nc2ccccc2NC(=O)OCC(C)C)S(=O)(=O)N1CC` (stereo unspecified), the inhibition result in experiment [1] was “Active”. Besides, the inhibition entry in experiment [2] is “inactive”.

For the compound `CCN1CN(Cc2cccc(NC(=O)c3cccc(Oc4ccccc4)c3)c2)S(=O)(=O)N1CC`, the inhibition result in experiment [1] and in experiment [2] was “inactive” in each case.

On to `CCN1CN(Cc2cccc(NC(=O)c3cccc(OC)c3)c2)S(=O)(=O)N1CC`, for which the inhibition entry in experiment [1] and in experiment [2] was “inactive” each time.

Consider `CCN1CN(Cc2cccc(NC(=O)NCCc3ccccc3)c2)S(=O)(=O)N1CC`, for which the inhibition entry in experiment [1] and in experiment [2] was “inactive” throughout.
